# S100A4 inh HTS: blocks human S100A4 binding to myosin IIA peptide; P26447; S100A4/TAMRA-MyoIIA peptide fluorescence polarization; inhibition, % at 10.7 µM; 360,000 compounds, 0.14% hits;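 active = mean inhibition of at least 70% across replicates, with every replicate also reaching that level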
#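 Material: S100A4 monomer protein | Medium: HEPES pH 7.2 with CaCl2, KCl, NaCl, DTT, Triton | Reagent: Labelled myosin peptide probe, 5 nM | Doses: One dose per compound | Times: 5 min incubation before reading | Benchmarks: Neutral control DMSO, positive control TFP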
# MLL AF4-AF9 inh: MLL-AF4/AF9 protein interaction inhibition; P42568; AlphaScreen, biotin-AF4 peptide binding to FLAG-AF9; inhibition, % at 10 µM; 350,000 compounds, 0.47% hits; AID 651704;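 active = every replicate reaching a set inhibition limit, whatever the replicate mean, cut at about 25% in these data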;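 also: 0% = plate neutral control median and 100% = total signal loss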
# Target sequence (P42568 whole entry, looked up): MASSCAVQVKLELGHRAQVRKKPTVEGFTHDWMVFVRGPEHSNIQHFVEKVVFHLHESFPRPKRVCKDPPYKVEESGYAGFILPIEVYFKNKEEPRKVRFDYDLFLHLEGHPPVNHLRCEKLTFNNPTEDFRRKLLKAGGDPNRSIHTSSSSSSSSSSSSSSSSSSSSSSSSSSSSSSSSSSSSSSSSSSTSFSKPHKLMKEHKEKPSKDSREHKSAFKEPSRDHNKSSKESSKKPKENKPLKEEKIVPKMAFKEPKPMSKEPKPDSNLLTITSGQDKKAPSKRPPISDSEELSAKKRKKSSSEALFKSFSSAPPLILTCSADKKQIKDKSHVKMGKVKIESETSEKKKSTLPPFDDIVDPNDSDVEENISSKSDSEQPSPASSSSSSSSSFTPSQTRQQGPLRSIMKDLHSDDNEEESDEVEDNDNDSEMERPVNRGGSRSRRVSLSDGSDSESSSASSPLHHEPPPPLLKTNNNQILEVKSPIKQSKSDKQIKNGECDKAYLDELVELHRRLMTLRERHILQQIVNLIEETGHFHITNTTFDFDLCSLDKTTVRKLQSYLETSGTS
# ERAP1 inh: inhibitors of human ERAP1 aminopeptidase; recombinant ERAP1, Leu-AMC fluorescence, 60 min; inhibition, % at 10.7 µM; 340,000 compounds, 0.15% hits; AID 652197;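 active = mean replicate inhibition of at least 30%, or all replicates individually reaching that 30% level; inactive = mean below 30% and not every replicate reaching it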;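 also: 0% = neutral control wells and 100% = L-leucinethiol positive control wells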
# SIRT5 inh: sirtuin-5 (human) deacylase inhibition; inhibition, % at 15 µM; Purified SirT5, succinyl-peptide AMC, trypsin-coupled fluorescence; 330,000 compounds, 1.1% hits; Q9NXA8; in the data active = inhibition above about 15%
# rRNA inh HTS: inhibitors of bacterial rRNA selective over humanized ribosomes; 350,000 compounds, 1.6% hits; E. coli WT GFP vs humanized-ribosome RFP mutants, fluorescence, 24 h; hits give low values; DMSO median 0, no signal -100; GFP signal change (wild-type ribosome), % (no concentration beside the values);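 active = significant combined selectivity score with lowered wild-type GFP, culture density cut under 30%, mutant RFP and density less affected; inactive = any of these conditions unmet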
# E-selectin induc: E-selectin induction on HUVECs; P16581; HUVEC E-selectin immunofluorescence imaging; normalized: neutral wells 0, TNF-alpha wells 100; activation, % at 7.58 µM; 260,000 compounds, 0.37% hits;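 active = mean E-selectin-positive cell signal at least 10% of the positive control, reached in at least 60% of replicates, without over 20% cell loss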
#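 System: HUVEC, human umbilical vein endothelial cells; quantity: 3,000 cells/well; buffer or medium: EGM-2 medium, gelatin-coated wells; dosing: single-point compound dose; detection: immunofluorescence imaging; evaluation: % PE-positive cells; benchmarks: TNF-alpha, DMSO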
# Starred values were filed as active, the others as inactive; . = not tested or not shown; ! = a repeat was not active. Only some compounds are listed: those with a hit (about 3.4% of all), similar ones and a draw of the others.
SMILES,S100A4 inh HTS,MLL AF4-AF9 inh,ERAP1 inh,SIRT5 inh,rRNA inh HTS,E-selectin induc
O=C(COC(=O)[C@@H]1CCCN1C(=O)c1cccs1)Nc1ccc(Br)cc1,4,-1,1,-4,-20,5
Cc1cc(C)n(C(=O)CNC(=O)c2cccs2)n1,3,.,2,23*,10,.
OC(CSc1nc2ccccc2s1)CC(O)c1ccccc1 (centres undefined),1,-4,2,-2,.,.
COc1ccc(Nc2c3c(nc4ccc(C)cc24)CCC3)cc1,-3,12,3,25*,-6,0
CO[C@@H]1CN(C)C(=O)c2ccc(NC(=O)C3CCC3)cc2OC[C@@H](C)N(CC2CCCCC2)C[C@H]1C,67,0,-4,2,0,0
O=C(C[C@@H]1CC[C@H]2[C@@H](COC[C@H](O)CN2C(=O)Nc2cc(Cl)cc(Cl)c2)O1)N1CCCCC1,-3,0,0,-3,-48,0
N#C[C@H]1[C@H](c2ccccc2C2=CCCCC2)[C@H](CO)N1S(=O)(=O)c1cccc(F)c1,-2,-1,1,-1,-11,0
COC(=O)c1cn(C(=O)c2ccc(C)cc2)c2ccccc12,3,-1,0,.,-7,.
CC1(c2nnc(-c3ccncc3)o2)CC(c2ccc(F)cc2)=NO1 (centres undefined),-1,34*,0,-8,-2,.
CN(C)/C=C/C(=O)c1ccc(Cl)c([N+](=O)[O-])c1,-3,7,-1,17*,4,-1
O=C(NC[C@H]1CC[C@@H]2[C@@H](CN2S(=O)(=O)c2ccccc2[N+](=O)[O-])O1)Nc1ccccc1,-2,0,2,1,.,.
Cc1nc2ccccc2c(=O)n1-c1cccc(NC(=O)c2cccs2)c1,-5,0,4,-6,-5,0
O=C(C[C@H]1CC[C@H]2[C@@H](COC[C@H](O)CN2CC2CCCC2)O1)NCC1CC1,6,-4,-7,0,1,0
Cc1noc(C)c1NC(=O)NCC[C@H]1CC[C@H](NC(=O)Cc2cccnc2)[C@@H](CO)O1,-4,4,0,1,2,-1
CC1=CC2=NC(=O)CC(C)(C(=O)N(CC(=O)NC3CCCC3)Cc3ccccc3)N2C=C1 (centres undefined),2,-1,-4,-15,2,41*
O=C(C[C@H]1C[C@@H]2c3cc(NS(=O)(=O)c4ccc(F)cc4)ccc3O[C@@H]2[C@H](CO)O1)NCc1ccncc1,1,0,1,-6,1,0
C[C@H]1CN([C@@H](C)CO)S(=O)(=O)c2ccc(C#Cc3ccc(F)cc3)cc2O[C@@H]1CN(C)C(=O)NC1CCCCC1,8,1,2,18*,0,-3
COc1cccc(NC(=O)N2CC(=O)N3[C@@H](CO)[C@H](c4ccc(C#CCC5CCCC5)cc4)[C@@H]3C2)c1,-1,3,-1,20*,-1,2
O=C(CN1CCCCC1)Nc1ccc(N2CCCCCC2)cc1,3,31*,.,-6,9,1
CN1CC(c2ccccc2)Oc2ccccc2C1=S (centres undefined),34,-8,-5,9,-36*,.
O=C(CSc1nc2ccccc2[nH]1)Nc1ccc(N2CCOCC2)cc1,-7,2,1,-3,1,0
Cc1noc(C)c1NC(=O)N(C)C[C@@H]1Oc2c(NC(=O)C3CCOCC3)cccc2C(=O)N([C@@H](C)CO)C[C@H]1C,-2,-3,2,-1,-2,0
C[C@@H]1CCCCO[C@@H](CN(C)C(=O)Nc2ccc(C(F)(F)F)cc2)[C@H](C)CN([C@@H](C)CO)C(=O)c2cc(NS(=O)(=O)c3ccc(Cl)cc3)ccc2O1,-4,-4,0,19*,-1,0
CC(=O)N(C)C[C@@H]1Oc2cc(-c3ccccc3F)ccc2S(=O)(=O)N([C@@H](C)CO)C[C@@H]1C,4,-2,0,-4,-3,0
COc1ccc2c(C)cc(N3CCN(Cc4ccccc4)CC3)nc2c1,-1,5,37*,-2,-3,0
C[C@H](O)[C@@H]1CN2CCc3ccc(-c4ccc5c(c4)OCO5)cc3[C@@H]2C[C@@H]1N(C)C(=O)NC1CCCCC1,-3,.,0,0,-7,0
C[C@H]1CN([C@@H](C)CO)C(=O)c2cccc(NC(=O)c3nc4ccccc4s3)c2O[C@H]1CN(C)C(=O)NC1CCCCC1,-25,6,-2,-1,-10,1

# From PubChem
